Results published in ChEMBL document CHEMBL5303300, “EUbOPEN Chemogenomics Library - Multiplex” (2023).
“And” between values parts separate entries of the source, which are not always exact repeats. Equal values may be shown once.

Tested on: HEK-293T
Assay: Multiplex assay against HEK293T
Type: toxicity, cell-based
Conditions: human, number of replicates 2
Outline: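 Tubulin, mitochondrial-mass and membrane-permeability phenotypes are per cents of healthy-nucleus cells. Cells were gated by CellPathfinder machine learning into Hoechst high-intensity objects or normal cells, normal cells into healthy, pyknosed or fragmented nuclei, and pyknosed cells into mitotic or apoptotic. Before that, live cells stained at seeding with Hoechst33342, BioTracker Green Microtubule Cytoskeleton Dye, MitoTracker Red and Annexin V Alexa Fluor 680 were imaged on a CQ1 microscope at 37°C and 5% CO2 after compound addition.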

[1] = 12 h, 1 µM, compound concentration 1 uM
[2] = 12 h, 10 µM, compound concentration 10 uM
[3] = 24 h, 1 µM, compound concentration 1 uM
[4] = 24 h, 10 µM, compound concentration 10 uM
[5] = 48 h, 1 µM, compound concentration 1 uM
[6] = 48 h, 10 µM, compound concentration 10 uM
[7] = 12 h, 0 µM, compound concentration 0 uM
[8] = 24 h, 0 µM, compound concentration 0 uM
[9] = 48 h, 0 µM, compound concentration 0 uM

O=C1NC(=O)C(c2ccccc2[N+](=O)[O-])=C1Nc1ccc(O)c(Cl)c1
Population Apoptotic (%) [1]: 41% and 45%
Population Fragmented Nuclei (%) [1]: 4% and 2%
Population Healthy Nuclei (%) [1]: 82% and 83%
Population Hoechst High Intensity Objects (%) [1]: 6% and 3%
Population Membrane Permeable-Phenotype (%) [1]: 2%
Population Mitochondria Different-Phenotype (%) [1]: 11% and 12%
Population Mitotic Cells (%) [1]: 58% and 54%
Population Normal (%) [1]: 93% and 96%
Population Pyknosed Nuclei (%) [1]: 13%
Population Tubulin-Different-Phenotype (%) [1]: 41%
Total Cell Count [1]: 694 and 574
Population Apoptotic (%) [2]: 32% and 38%
Population Fragmented Nuclei (%) [2]: 6% and 5%
Population Healthy Nuclei (%) [2]: 82% and 87%
Population Hoechst High Intensity Objects (%) [2]: 4% and 7%
Population Membrane Permeable-Phenotype (%) [2]: 6% and 4%
Population Mitochondria Different-Phenotype (%) [2]: 8% and 5%
Population Mitotic Cells (%) [2]: 67% and 61%
Population Normal (%) [2]: 95% and 92%
Population Pyknosed Nuclei (%) [2]: 11% and 7%
Population Tubulin-Different-Phenotype (%) [2]: 34% and 31%
Total Cell Count [2]: 496 and 670
Population Apoptotic (%) [3]: 40% and 37%
Population Fragmented Nuclei (%) [3]: 4% and 3%
Population Healthy Nuclei (%) [3]: 86% and 88%
Population Hoechst High Intensity Objects (%) [3]: 5% and 7%
Population Membrane Permeable-Phenotype (%) [3]: 2%
Population Mitochondria Different-Phenotype (%) [3]: 3% and 5%
Population Mitotic Cells (%) [3]: 59% and 62%
Population Normal (%) [3]: 94% and 92%
Population Pyknosed Nuclei (%) [3]: 8%
Population Tubulin-Different-Phenotype (%) [3]: 22% and 24%
Total Cell Count [3]: 1100 and 894
Population Apoptotic (%) [4]: 26% and 19%
Population Fragmented Nuclei (%) [4]: 4% and 8%
Population Healthy Nuclei (%) [4]: 89% and 83%
Population Hoechst High Intensity Objects (%) [4]: 5% and 7%
Population Membrane Permeable-Phenotype (%) [4]: 5% and 3%
Population Mitochondria Different-Phenotype (%) [4]: 2% and 1%
Population Mitotic Cells (%) [4]: 73% and 80%
Population Normal (%) [4]: 94% and 92%
Population Pyknosed Nuclei (%) [4]: 6% and 7%
Population Tubulin-Different-Phenotype (%) [4]: 14% and 18%
Total Cell Count [4]: 721 and 1015
Population Apoptotic (%) [5]: 14% and 15%
Population Fragmented Nuclei (%) [5]: 13% and 9%
Population Healthy Nuclei (%) [5]: 83% and 87%
Population Hoechst High Intensity Objects (%) [5]: 7% and 9%
Population Membrane Permeable-Phenotype (%) [5]: 5% and 4%
Population Mitochondria Different-Phenotype (%) [5]: 0%
Population Mitotic Cells (%) [5]: 85% and 84%
Population Normal (%) [5]: 92% and 90%
Population Pyknosed Nuclei (%) [5]: 2% and 3%
Population Tubulin-Different-Phenotype (%) [5]: 12% and 11%
Total Cell Count [5]: 2762 and 1997
Population Apoptotic (%) [6]: 11% and 2%
Population Fragmented Nuclei (%) [6]: 14% and 21%
Population Healthy Nuclei (%) [6]: 82% and 77%
Population Hoechst High Intensity Objects (%) [6]: 6% and 9%
Population Membrane Permeable-Phenotype (%) [6]: 7% and 8%
Population Mitochondria Different-Phenotype (%) [6]: 0%
Population Mitotic Cells (%) [6]: 88% and 97%
Population Normal (%) [6]: 93% and 90%
Population Pyknosed Nuclei (%) [6]: 3% and 1%
Population Tubulin-Different-Phenotype (%) [6]: 7%
Total Cell Count [6]: 1557 and 2547

COc1cc(C(N)=O)ccc1Nc1ncc2c(n1)N(CCC(C)C)[C@H](C)C(=O)N2C
Population Apoptotic (%) [7]: 47% and 52%
Population Fragmented Nuclei (%) [7]: 3% and 2%
Population Healthy Nuclei (%) [7]: 86% and 88%
Population Hoechst High Intensity Objects (%) [7]: 2%
Population Membrane Permeable-Phenotype (%) [7]: 4% and 10%
Population Mitochondria Different-Phenotype (%) [7]: 31% and 35%
Population Mitotic Cells (%) [7]: 52% and 47%
Population Normal (%) [7]: 97%
Population Pyknosed Nuclei (%) [7]: 10% and 9%
Population Tubulin-Different-Phenotype (%) [7]: 82% and 95%
Total Cell Count [7]: 540 and 476
Population Apoptotic (%) [1]: 62% and 60%
Population Fragmented Nuclei (%) [1]: 1% and 4%
Population Healthy Nuclei (%) [1]: 73% and 75%
Population Hoechst High Intensity Objects (%) [1]: 8% and 7%
Population Membrane Permeable-Phenotype (%) [1]: 2%
Population Mitochondria Different-Phenotype (%) [1]: 38% and 28%
Population Mitotic Cells (%) [1]: 37% and 39%
Population Normal (%) [1]: 91% and 92%
Population Pyknosed Nuclei (%) [1]: 24% and 20%
Population Tubulin-Different-Phenotype (%) [1]: 64% and 58%
Total Cell Count [1]: 432 and 456
Population Apoptotic (%) [8]: 67% and 50%
Population Fragmented Nuclei (%) [8]: 4% and 5%
Population Healthy Nuclei (%) [8]: 88%
Population Hoechst High Intensity Objects (%) [8]: 3% and 2%
Population Membrane Permeable-Phenotype (%) [8]: 1% and 2%
Population Mitochondria Different-Phenotype (%) [8]: 44% and 59%
Population Mitotic Cells (%) [8]: 32% and 50%
Population Normal (%) [8]: 96% and 97%
Population Pyknosed Nuclei (%) [8]: 6%
Population Tubulin-Different-Phenotype (%) [8]: 81% and 96%
Total Cell Count [8]: 464 and 423
Population Apoptotic (%) [3]: 75% and 68%
Population Fragmented Nuclei (%) [3]: 5%
Population Healthy Nuclei (%) [3]: 69% and 76%
Population Hoechst High Intensity Objects (%) [3]: 8% and 6%
Population Membrane Permeable-Phenotype (%) [3]: 1%
Population Mitochondria Different-Phenotype (%) [3]: 34% and 32%
Population Mitotic Cells (%) [3]: 24% and 31%
Population Normal (%) [3]: 91% and 93%
Population Pyknosed Nuclei (%) [3]: 25% and 18%
Population Tubulin-Different-Phenotype (%) [3]: 38% and 35%
Total Cell Count [3]: 461 and 420
Population Apoptotic (%) [9]: 72% and 75%
Population Fragmented Nuclei (%) [9]: 16% and 11%
Population Healthy Nuclei (%) [9]: 78% and 80%
Population Hoechst High Intensity Objects (%) [9]: 3%
Population Membrane Permeable-Phenotype (%) [9]: 1% and 3%
Population Mitochondria Different-Phenotype (%) [9]: 39% and 55%
Population Mitotic Cells (%) [9]: 28% and 24%
Population Normal (%) [9]: 96%
Population Pyknosed Nuclei (%) [9]: 5% and 7%
Population Tubulin-Different-Phenotype (%) [9]: 63% and 89%
Total Cell Count [9]: 505 and 420
Population Apoptotic (%) [5]: 72% and 73%
Population Fragmented Nuclei (%) [5]: 8% and 11%
Population Healthy Nuclei (%) [5]: 72% and 76%
Population Hoechst High Intensity Objects (%) [5]: 5% and 4%
Population Membrane Permeable-Phenotype (%) [5]: 1%
Population Mitochondria Different-Phenotype (%) [5]: 14% and 17%
Population Mitotic Cells (%) [5]: 27% and 26%
Population Normal (%) [5]: 94% and 95%
Population Pyknosed Nuclei (%) [5]: 19% and 12%
Population Tubulin-Different-Phenotype (%) [5]: 24% and 20%
Total Cell Count [5]: 520 and 517

Cc1cn(CCN2CCN(c3ccccc3-c3cc(C#N)cc(C(=O)NCCCN4CCCC4)c3)CC2)c2ccccc12
Population Apoptotic (%) [1]: 34% and 44%
Population Fragmented Nuclei (%) [1]: 3%
Population Healthy Nuclei (%) [1]: 82% and 84%
Population Hoechst High Intensity Objects (%) [1]: 7% and 6%
Population Membrane Permeable-Phenotype (%) [1]: 3% and 4%
Population Mitochondria Different-Phenotype (%) [1]: 26% and 20%
Population Mitotic Cells (%) [1]: 65% and 55%
Population Normal (%) [1]: 92% and 93%
Population Pyknosed Nuclei (%) [1]: 13% and 12%
Population Tubulin-Different-Phenotype (%) [1]: 72% and 71%
Total Cell Count [1]: 634 and 574
Population Apoptotic (%) [2]: 70% and 65%
Population Fragmented Nuclei (%) [2]: 2%
Population Healthy Nuclei (%) [2]: 81% and 78%
Population Hoechst High Intensity Objects (%) [2]: 5%
Population Membrane Permeable-Phenotype (%) [2]: 2% and 1%
Population Mitochondria Different-Phenotype (%) [2]: 71% and 72%
Population Mitotic Cells (%) [2]: 30% and 34%
Population Normal (%) [2]: 94%
Population Pyknosed Nuclei (%) [2]: 16% and 18%
Population Tubulin-Different-Phenotype (%) [2]: 97% and 94%
Total Cell Count [2]: 511 and 463
Population Apoptotic (%) [3]: 46% and 42%
Population Fragmented Nuclei (%) [3]: 5% and 3%
Population Healthy Nuclei (%) [3]: 86% and 89%
Population Hoechst High Intensity Objects (%) [3]: 8%
Population Membrane Permeable-Phenotype (%) [3]: 3%
Population Mitochondria Different-Phenotype (%) [3]: 12%
Population Mitotic Cells (%) [3]: 53% and 57%
Population Normal (%) [3]: 91%
Population Pyknosed Nuclei (%) [3]: 7% and 6%
Population Tubulin-Different-Phenotype (%) [3]: 57% and 51%
Total Cell Count [3]: 1111 and 826
Population Apoptotic (%) [4]: 77% and 76%
Population Fragmented Nuclei (%) [4]: 1% and 3%
Population Healthy Nuclei (%) [4]: 85% and 79%
Population Hoechst High Intensity Objects (%) [4]: 9% and 4%
Population Membrane Permeable-Phenotype (%) [4]: 1% and 2%
Population Mitochondria Different-Phenotype (%) [4]: 88% and 81%
Population Mitotic Cells (%) [4]: 22% and 23%
Population Normal (%) [4]: 90% and 95%
Population Pyknosed Nuclei (%) [4]: 12% and 16%
Population Tubulin-Different-Phenotype (%) [4]: 97% and 95%
Total Cell Count [4]: 524 and 487
Population Apoptotic (%) [5]: 16% and 21%
Population Fragmented Nuclei (%) [5]: 14% and 8%
Population Healthy Nuclei (%) [5]: 82% and 87%
Population Hoechst High Intensity Objects (%) [5]: 10% and 8%
Population Membrane Permeable-Phenotype (%) [5]: 5% and 3%
Population Mitochondria Different-Phenotype (%) [5]: 1% and 4%
Population Mitotic Cells (%) [5]: 83% and 78%
Population Normal (%) [5]: 89% and 91%
Population Pyknosed Nuclei (%) [5]: 3% and 4%
Population Tubulin-Different-Phenotype (%) [5]: 27% and 31%
Total Cell Count [5]: 2524 and 1476
Population Apoptotic (%) [6]: 65% and 73%
Population Fragmented Nuclei (%) [6]: 6% and 8%
Population Healthy Nuclei (%) [6]: 82% and 77%
Population Hoechst High Intensity Objects (%) [6]: 7% and 11%
Population Membrane Permeable-Phenotype (%) [6]: 3% and 1%
Population Mitochondria Different-Phenotype (%) [6]: 57% and 66%
Population Mitotic Cells (%) [6]: 34% and 26%
Population Normal (%) [6]: 92% and 88%
Population Pyknosed Nuclei (%) [6]: 10% and 14%
Population Tubulin-Different-Phenotype (%) [6]: 90% and 93%
Total Cell Count [6]: 709 and 587
